Results gathered from unrelated publications.
Each line is one published result; the experiments were not run side by side.
Read-out: metabolic stability
Host: human

| Structure (SMILES) | test system | setting | endpoint | result |
| --- | --- | --- | --- | --- |
| CCC(CC)COC(=O)[C@H](C)N[P@](=O)(OC[C@@H]1C[C@@H](O)[C@H](n2cnc3c(N)ncnc32)O1)Oc1ccccc1 | liver microsomes | 1 µM | microsomal CLint | 2120 µL/min/mg |
| O=C(O)Cc1ccccc1Nc1c(Cl)cccc1Cl | hepatocytes | 0.5 µM, pH 7.4 | hepatocyte CLint | 98.2 µL/min/10⁶ cells |
| CCOc1ccc(NC(C)=O)cc1 | liver microsomes |  | microsomal CLint | 20.7 µL/min/mg |
| O=c1ccc2ccc(O)cc2o1 | hepatocytes | 1 µM | hepatocyte CLint | 56 µL/min/10⁶ cells |
| Cn1c(=O)c2c(ncn2C)n(C)c1=O | hepatocytes | 0.5 µM, pH 7.4 | hepatocyte CLint | 1.85 µL/min/10⁶ cells |
| CC1(CN)CCN(c2cnc3c(Sc4ccncc4Cl)n[nH]c3n2)CC1 | liver microsomes |  | scaled CLint | 2.04 L/h/kg |
| CCN(CCN)c1ccc(Nc2cc(NC3CC3)n3ncc(C#N)c3n2)cc1-n1cnnc1 | hepatocytes | 1 µM, serum-free | scaled CLint | < 0.414 L/h/kg |
| NC(=O)N1c2ccccc2C=Cc2ccccc21 | liver microsomes | 1 µM | microsomal CLint | < 3 µL/min/mg |
| O=c1ccc2cc(O)ccc2o1 | liver microsomes |  | microsomal CLint | 22 µL/min/mg |
| CCOc1ccc2ccc(=O)oc2c1 | hepatocytes | 1 µM | hepatocyte CLint | 60.6 µL/min/10⁶ cells |
| Cn1nc2c(=O)n(C3CC3)ccc2c1[C@](O)(c1cnc(C(F)(F)F)c(Cl)c1)C(F)(F)F | hepatocytes | 0.5 µM, pH 7.4 | hepatocyte CLint | 0.5 µL/min/10⁶ cells |
| CC(C)C[C@H](NC(=O)[C@@H]1COCCCCCC(=O)NCC(=O)N2CCC[C@H]2C(=O)N1)C(=O)[C@@]1(C)CO1 | liver microsomes | 2 µM, 1 h | scaled CLint | 1.35 L/h/kg |
| CC[N+]1(C)CCN(c2ccc(NC(=O)c3cccc(C)n3)cc2)CC1 | liver microsomes |  | microsomal CLint | < 3 µL/min/mg |
| CC(C)C[C@H](NC(=O)[C@@H]1COCCCCCC(=O)N2CC[C@H]2C(=O)N1)C(=O)[C@@]1(C)CO1 | liver microsomes | 2 µM, 1 h | scaled CLint | 1.74 L/h/kg |
| CCn1ccc2c([C@](O)(c3cnc(C(F)(F)F)c(Cl)c3)C3CC3)n(C)nc2c1=O | liver microsomes | 0.5 µM, pH 7.4 | microsomal CLint | < 3 µL/min/mg |
| CC(C)C[C@H](NC(=O)[C@@H]1COCCCCCC(=O)N2C[C@H](F)C[C@H]2C(=O)N1)C(=O)[C@@]1(C)CO1 | liver microsomes | 2 µM, 1 h | scaled CLint | 1.94 L/h/kg |
| CCn1cc(C)c2c(C(O)c3ccc(Cl)c(F)c3)n(C)nc2c1=O (stereo not shown) | liver microsomes | 0.5 µM, pH 7.4 | microsomal CLint | 23 µL/min/mg |
| CC(C)C[C@H](NC(=O)[C@@H]1COCCCCCC(=O)N2CC(F)(F)C[C@H]2C(=O)N1)C(=O)[C@@]1(C)CO1 | liver microsomes | 2 µM, 1 h | scaled CLint | 3.46 L/h/kg |
| Cn1nc2c(=O)n(C3CC3)nc(C3CC3)c2c1Cc1ccc(C(F)(F)F)c(F)c1 | liver microsomes | 0.5 µM, pH 7.4 | microsomal CLint | 4.6 µL/min/mg |
